Assay results published in ChEMBL document CHEMBL4428027, “3-Hydroxypyrimidine-2,4-diones as Selective Active Site Inhibitors of HIV Reverse Transcriptase-Associated RNase H: Design, Synthesis, and Biochemical Evaluations” (J Med Chem, 2016).
Activity calls are given as the source filed them. The calls are words filed in the database; no cut-off is given here.

How the values were obtained:
[1] = biological target: T1, Human immunodeficiency virus type 1 reverse transcriptase (Human immunodeficiency virus 1, UniProt Q72547); assay: Inhibition of RNase H activity of full length recombinant HIV1 reverse transcriptase assessed as reduction in RNA 5'-end directed cleavage using HTS3 substrate
[2] = biological target: Human immunodeficiency virus type 1 integrase (Human immunodeficiency virus 1, UniProt Q7ZJM1); assay: Inhibition of HIV integrase pre-incubated for 10 mins before addition of oligo-5'-biotin ATGTGGAAAATCTCTAGCA annealed with ACTGCTAGAGATTTTCCACAT 3'-Cy5) substrate
[3] = biological target: T1, Human immunodeficiency virus type 1 reverse transcriptase; assay: Inhibition of RNase H activity of full length recombinant HIV1 reverse transcriptase assessed as reduction in DNA 3'-end cleavage using HTS2 substrate
Method in brief: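 Recombinant p66/p51 RT heterodimer. Fluorescent RNA/DNA duplex substrate HTS-2 reports DNA 3′-end-directed (polymerase-dependent) cleavage. IC50 is the mean of at least three independent experiments.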

[4] = biological target: T1, Human immunodeficiency virus type 1 reverse transcriptase; assay: Inhibition of RNase H activity of full length recombinant HIV1 reverse transcriptase assessed as reduction in nonspecific internal cleavage using HTS1 substrate
Method in brief: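 Recombinant p66/p51 RT heterodimer. Fluorescent RNA/DNA duplex substrate HTS-1 measures internal cleavage. IC50 is the mean of at least three independent experiments.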

[5] = biological target: T1, Human immunodeficiency virus type 1 reverse transcriptase; assay: Inhibition of polymerase activity of HIV1 reverse transcriptase using poly(rA)-oligo(dT)16 and [3H]-TTP incubated for 20 mins by liquid scintillation spectrometry
Method in brief: (§1)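 Reaction mix: 10 µM [3H]-TTP, 40 nM poly(rA)-oligo(dT)16, 50 mM Tris-HCl pH 7.4 (37°C), 60 mM KCl, 5 mM MgCl2. Started with 10 nM RT; 20 min at 37°C. Quenched in ice-cold 10% TCA with 20 mM sodium pyrophosphate, then glass-fibre filtered and washed with TCA and ethanol. Label incorporation read by liquid scintillation.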

[6] = biological target: T1, Human immunodeficiency virus type 1 reverse transcriptase; assay: Inhibition of re-constituted HIV1 reverse transcriptase RNase H domain fragment
Method in brief: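 Secondary check using a catalytically active, isolated HIV RNase H domain fragment (reconstituted) with duplex substrate HTS-1.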

[7] = Toxicity against human HeLa P4/R5 cells; type: cell-based
[8] = test system: Human immunodeficiency virus 1; assay: Antiviral activity against HIV1 infected in human HeLa P4/R5 cells assessed as reduction in viral growth pre-incubated with cells for 16 hrs followed by additional 48 hrs incubation by fluorescence-based beta-galactosidase detection assay; type: functional, organism-based
Method in brief: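 P4R5 HeLa indicator cells (CD4, CXCR4, CCR5; HIV LTR-driven β-galactosidase reporter), 5×10^3 cells/well in DMEM/10% FBS with puromycin 0.5 µg/ml. Drug added 16 h before HIV exposure, then 48 h further incubation. Infection read by fluorescence-based β-galactosidase detection.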

[9] = biological target: Human immunodeficiency virus type 1 reverse transcriptase (Human immunodeficiency virus 1) (UniProt Q72547); assay: Inhibition of HIV1 polymerase activity of reverse transcriptase using poly(rA)-oligo(dT)16 and [3H]-TTP up to 25 uM incubated for 20 mins by liquid scintillation spectrometry; method in brief: as §1
[10] = biological target: Human immunodeficiency virus type 1 reverse transcriptase (Human immunodeficiency virus 1) (UniProt Q72547); assay: Inhibition of re-constituted HIV1 reverse transcriptase RNase H domain fragment up to 25 uM
Method in brief: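 Secondary check using a catalytically active, isolated HIV RNase H domain fragment (reconstituted) with duplex substrate HTS-1. […] Upper test concentration 25 µM.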

[11] = biological target: Human immunodeficiency virus type 1 reverse transcriptase (Human immunodeficiency virus 1) (UniProt Q72547); conditions: up to 25 µM
[12] = biological target: Human immunodeficiency virus type 1 reverse transcriptase (Human immunodeficiency virus 1) (UniProt Q72547); assay: Inhibition of RNase H activity of full length recombinant HIV1 reverse transcriptase assessed as reduction in nonspecific internal cleavage up to 25 uM using HTS1 substrate
[13] = biological target: Human immunodeficiency virus type 1 reverse transcriptase (Human immunodeficiency virus 1) (UniProt Q72547); assay: Inhibition of RNase H activity of full length recombinant HIV1 reverse transcriptase assessed as reduction in RNA 5'-end directed cleavage up to 25 uM using HTS3 substrate

Sequence of Human immunodeficiency virus type 1 integrase (Q7ZJM1 whole entry): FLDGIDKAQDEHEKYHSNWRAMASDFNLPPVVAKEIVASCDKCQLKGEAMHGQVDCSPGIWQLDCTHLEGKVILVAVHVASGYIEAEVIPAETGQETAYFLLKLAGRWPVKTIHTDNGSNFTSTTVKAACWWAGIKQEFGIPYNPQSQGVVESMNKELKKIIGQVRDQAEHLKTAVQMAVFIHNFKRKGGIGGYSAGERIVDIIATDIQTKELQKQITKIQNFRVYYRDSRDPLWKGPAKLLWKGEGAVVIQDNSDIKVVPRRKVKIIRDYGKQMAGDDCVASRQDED

Row | SMILES | IC50 ([1]; read-out: IC50) | IC50 [2] | IC50 ([3]; read-out: IC50) | IC50 ([4]; read-out: IC50) | IC50 ([5]; read-out: IC50) | IC50 ([6]; read-out: IC50) | CC50 [7] | IC50 [5] | also measured
1 | COc1cccc(OC)c1-c1cccc(Nc2cc(=O)n(O)c(=O)[nH]2)c1 | 0.47 µM | 1.3 µM | 0.7 µM | 0.51 µM | 1.7 µM | – | – | – | –
2 | COc1cc(OC)cc(-c2ccc(Nc3cc(=O)n(O)c(=O)[nH]3)cc2)c1 | 0.25 µM | 35 µM | 0.32 µM | 0.19 µM | 0.34 µM | – | – | – | –
3 | COc1ccc(-c2ccc(Nc3cc(=O)n(O)c(=O)n3C)cc2)cc1 | 5 µM | 4.4 µM | 6.6 µM | – | – | 0.9 µM | 5 µM | Not Active | –
4 | Cc1ccc(-c2ccc(Nc3cc(=O)n(O)c(=O)[nH]3)cc2)cc1 | 0.5 µM | 93 µM | 0.7 µM | 0.4 µM | 5.7 µM | 0.4 µM | > 25 µM | – | Activity [8]: inactive
5 | COc1cccc(-c2ccc(Nc3cc(=O)n(O)c(=O)[nH]3)cc2)c1 | – | – | – | – | – | – | > 25 µM | – | Activity [8]: inactive
6 | Cn1c(Nc2ccc(-c3cccc(C#N)c3)cc2)cc(=O)n(O)c1=O | 3.3 µM | 30 µM | 3.7 µM | 1.2 µM | – | 0.9 µM | 25 µM | Not Active | –
7 | Cn1c(Nc2cccc(C3CCOC3)c2)cc(=O)n(O)c1=O (centres undefined) | – | – | – | – | – | – | > 25 µM | Not Active | inhibition [9]: inactive; inhibition [10]: inactive; inhibition [11]: inactive; IC50 [1]: Not Active; IC50 [3]: Not Active; IC50 [4]: Not Active; inhibition [12]: inactive; IC50 [6]: Not Active; inhibition [13]: inactive
8 | COc1cccc(-c2ccc(Oc3cc(=O)n(O)c(=O)n3C)cc2)c1 | 16 µM | – | 16 µM | 2 µM | – | 5.1 µM | 6 µM | Not Active | inhibition [9]: inactive
9 | Cc1ccc(-c2cccc(Nc3cc(=O)n(O)c(=O)[nH]3)c2)cc1 | 0.44 µM | 44 µM | 0.45 µM | 0.38 µM | 3.1 µM | – | – | – | –
10 | Cn1c(Oc2ccc(-c3ccc(O)cc3)cc2)cc(=O)n(O)c1=O | 11 µM | 12 µM | 15 µM | 2.2 µM | – | – | – | Not Active | –
11 | O=c1cc(Nc2cccc(-c3ccc(F)cc3)c2)[nH]c(=O)n1O | 0.3 µM | > 100 µM | 0.3 µM | 0.2 µM | 6.6 µM | 0.15 µM | > 25 µM | – | Activity [8]: inactive
12 | COc1cccc(-c2cccc(Nc3cc(=O)n(O)c(=O)n3C)c2)c1 | 4.3 µM | 4.6 µM | 3.5 µM | 0.6 µM | – | 1.7 µM | 10 µM | Not Active | –
13 | COc1ccc(-c2cccc(Nc3cc(=O)n(O)c(=O)[nH]3)c2)c(OC)c1 | 2.4 µM | 1.2 µM | 0.54 µM | 0.31 µM | 3.2 µM | – | – | – | –
14 | Cn1c(Oc2ccccc2-c2ccccc2)cc(=O)n(O)c1=O | – | – | – | – | – | – | – | Not Active | inhibition [9]: inactive; inhibition [11]: inactive; IC50 [1]: Not Active; IC50 [3]: Not Active; inhibition [13]: inactive
15 | Cn1c(Nc2cccc(-c3ccccc3)c2)cc(=O)n(O)c1=O | 3.4 µM | 2.2 µM | 3.5 µM | 0.85 µM | – | – | – | Not Active | –
16 | COc1ccc(-c2ccccc2Oc2cc(=O)n(O)c(=O)n2C)cc1 | 22 µM | 1 µM | – | 2.3 µM | – | 6.4 µM | 6 µM | Not Active | IC50 [3]: Not Active
17 | Cn1c(Nc2cccc(-c3cccc(C#N)c3)c2)cc(=O)n(O)c1=O | 4.1 µM | 7.1 µM | 3.2 µM | 1.1 µM | 5 µM | 1 µM | > 25 µM | – | –
18 | Cn1c(Oc2cccc(-c3cccc(O)c3)c2)cc(=O)n(O)c1=O | 4.3 µM | 7.1 µM | 12 µM | 0.9 µM | – | – | – | Not Active | –
19 | COc1ccc(-c2cccc(Nc3cc(=O)n(O)c(=O)[nH]3)c2)cc1 | 0.4 µM | > 100 µM | 0.3 µM | 0.2 µM | 6.3 µM | 0.1 µM | > 25 µM | – | Activity [8]: inactive
20 | Cc1noc(C)c1-c1ccc(Nc2cc(=O)n(O)c(=O)n2C)cc1 | 3.8 µM | 25 µM | 4.4 µM | 1.6 µM | – | – | – | Not Active | –
21 | COc1ccccc1-c1cccc(Nc2cc(=O)n(O)c(=O)n2C)c1 | 3.8 µM | – | 2.1 µM | 1.2 µM | 6.6 µM | 1 µM | 6 µM | – | –
22 | Cn1c(Oc2ccccc2-c2ccc(C(F)(F)F)cc2)cc(=O)n(O)c1=O | 21 µM | – | – | 3.9 µM | – | 5.1 µM | 6 µM | Not Active | IC50 [3]: Not Active
23 | COc1cc(OC)cc(-c2ccc(Nc3cc(=O)n(O)c(=O)n3C)cc2)c1 | 9.2 µM | – | 7.2 µM | 1.6 µM | 6.5 µM | 1.8 µM | 15 µM | – | –
24 | COc1cccc(-c2ccc(Nc3cc(=O)n(O)c(=O)n3C)cc2)c1 | 5.1 µM | – | 3.5 µM | 0.8 µM | – | 1.7 µM | 6 µM | Not Active | –
25 | Cn1c(Nc2ccc(-c3ccc(C#N)cc3)cc2)cc(=O)n(O)c1=O | 3.7 µM | – | 2.6 µM | 1.1 µM | 3.3 µM | 1 µM | 12 µM | – | –
